# Cneo AK release: causes C. neoformans cell lysis; adenylate kinase release luminescence, 4 h; normalised: neutral wells 0, clomiphene wells 100; lysis activity, % at 15 µM; 360,000 tested, 0.2% active;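 active means mean lysis activity across replicates of at least 80%, whatever share of replicates individually reach that level; inactive means mean lysis activity below 80%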
#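 Assay system: log-phase C. neoformans yeast / Quantity: yeast cell density of 5 × 10^6 cells/mL / Medium: fresh YPD growth medium / Compound: single dose / Timing: static 4 h at 37 °C with compound, 1 h detection / Measured by: adenylate kinase release luminescence / Read-out: lysis from increased AK signal / Benchmarks: Clomiphene as positive lysis control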
# DENV2 CPE rescue: protects cells from dengue virus 2 cytopathic effect. DENV2-infected cells, cytopathic effect rescue, plate reader. CPE inhibition, % at 9.99 µM. 350,000 tested, 1.7% active. AID 651640; in the data active means CPE inhibition above about 20%, passing the limit was not always enough; tested in BHK-21 cells
# PfHsp90 yeast 2: growth inhibition of yeast expressing Plasmodium Hsp90; S. cerevisiae expressing PfHsp90, BacTiter-Glo ATP, 48 h; yeast lacking PDR1 and PDR3 efflux regulators; inhibition, % at 9.4 µM; 310,000 tested, 0.32% active; AID 504621;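 active means every replicate shows inhibition above about 80%, whatever the replicate mean, limit read from the data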
# Ecoli rRNA inh: inhibits bacterial ribosomal RNA function over humanized ribosomes. GFP signal change (wild-type ribosome), % (test concentration not listed). E. coli WT GFP vs humanized-ribosome RFP mutants, fluorescence, 24 h; hits give low values; DMSO median 0, no signal -100. 350,000 tested, 1.6% active;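 active means significant combined selectivity score with lowered wild-type GFP, culture density cut under 30%, mutant RFP and density less affected; inactive means any of these conditions unmet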
# MLL AF4-AF9 inh: inhibitors of human MLL-AF4/AF9 interaction | 350,000 tested, 0.47% active | AlphaScreen, biotin-AF4 peptide binding to FLAG-AF9 | P42568 | inhibition, % at 10 µM;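 active means every replicate reaching a set inhibition limit, whatever the replicate mean, cut at about 25% in these data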
# Target sequence (P42568 whole entry, looked up): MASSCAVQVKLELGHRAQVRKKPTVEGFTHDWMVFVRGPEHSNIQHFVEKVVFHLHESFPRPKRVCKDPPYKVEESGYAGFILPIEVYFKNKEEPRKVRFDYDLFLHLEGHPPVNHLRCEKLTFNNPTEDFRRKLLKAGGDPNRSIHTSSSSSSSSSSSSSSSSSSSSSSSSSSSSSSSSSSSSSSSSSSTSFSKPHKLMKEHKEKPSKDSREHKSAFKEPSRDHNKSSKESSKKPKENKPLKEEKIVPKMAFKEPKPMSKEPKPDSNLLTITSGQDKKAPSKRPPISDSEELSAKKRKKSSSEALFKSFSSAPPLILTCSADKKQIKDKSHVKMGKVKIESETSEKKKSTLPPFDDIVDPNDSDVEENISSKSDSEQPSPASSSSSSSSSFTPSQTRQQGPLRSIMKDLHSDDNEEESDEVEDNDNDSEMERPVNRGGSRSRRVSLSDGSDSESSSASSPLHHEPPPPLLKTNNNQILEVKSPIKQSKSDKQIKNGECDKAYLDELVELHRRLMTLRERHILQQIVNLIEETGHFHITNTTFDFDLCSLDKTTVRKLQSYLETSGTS
# S100A4 inh HTS: blocks human S100A4 binding to myosin IIA peptide | 360,000 tested, 0.14% active | S100A4/TAMRA-MyoIIA peptide fluorescence polarization | inhibition, % at 10.7 µM;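 active means mean inhibition of at least 70% across replicates, with every replicate also reaching that level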
# Target sequence (P26447 whole entry, looked up): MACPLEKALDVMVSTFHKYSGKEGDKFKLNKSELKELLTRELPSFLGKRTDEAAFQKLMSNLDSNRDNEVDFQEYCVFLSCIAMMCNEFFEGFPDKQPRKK
#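 Test system – S100A4 monomer (human) · Compound – single-point compound testing · Schedule – 5 min incubation before reading · Probe or stimulus – TAMRA-labelled myosin IIA heavy-chain peptide probe, 5 nM · Benchmarks – neutral control DMSO, positive control TFP · Medium – Calcium-containing HEPES buffer, pH 7.2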
# A number is an active result; 0 = inactive; ? = inconclusive; - = no result shown; ! = not active in a repeat. An excerpt weighted towards active compounds, which were near 3.2% of everything screened.
SMILES,Cneo AK release,DENV2 CPE rescue,PfHsp90 yeast 2,Ecoli rRNA inh,MLL AF4-AF9 inh,S100A4 inh HTS
Oc1cccc2c(NC(=S)Nc3ccc(SC(F)F)cc3)cccc12,-,0,0,-41.5,0,0
CCCN(CC1CC1)c1cc2c(c3c1ccn3C)C1CCC2C1 (stereo not drawn),0,0,-,0,48,0
CC1=CN2C(=N)/C(=C/c3ccco3)C(=O)N=C2S1,-,0,0,0,0,0
CCCC(=O)NC(c1ccccc1)c1ccc2cccnc2c1O (stereo not drawn),0,0,113.3,0,?,0
O=C(OCC#CCSc1nnc(-c2cccc3ccccc23)o1)c1ccc(Cl)cc1,0,0,0,0,0,0
O=S(=O)(Nc1cccc(Br)c1)c1cccc2nsnc12,0,0,0,-33,0,0
Cc1ccccc1S(=O)(=O)N1[C@H](CO)[C@@H](c2ccc(C#CC3CCCC3)cc2)[C@@H]1C#N,-,0,-,0,0,0
C[C@@H]1CN([C@@H](C)CO)C(=O)Cc2cc(NC(=O)Cc3cn(C)c4ccccc34)ccc2O[C@@H]1CN(C)S(C)(=O)=O,0,0,-,0,0,0
COc1ccccc1C#Cc1ccc([C@H]2[C@@H](CO)N3CCCCN(CCC(F)(F)F)C[C@H]23)cc1,0,0,-,0,0,0
CO[C@H]1CN(C)C(=O)c2cc(NC(=O)c3cnccn3)ccc2OC[C@H](C)N(CC2CC2)C[C@@H]1C,-,35.0,-,0,0,0
O=C(NC1CCCC1)N1CCCCN2[C@H](CO)[C@H](c3ccc(-c4cncnc4)cc3)[C@@H]2C1,103,0,-,0,0,0
CC(=O)c1ccc(NC(=S)NC(C)c2ccc(Cl)cc2Cl)cc1 (stereo not drawn),0,-,-,-48.5,0,0
C[C@@H]1CN([C@H](C)CO)C(=O)c2cc(NS(=O)(=O)c3cn(C)cn3)ccc2O[C@@H](C)CCCCO[C@H]1CN(C)S(=O)(=O)c1ccc(F)cc1,-,0,-,0,0,0
CO[C@H]1CN(C)C(=O)c2ccc(NS(=O)(=O)c3ccc(C)cc3)cc2OC[C@H](C)N(Cc2nccs2)C[C@@H]1C,-,0,-,0,0,0
CCOc1ccc(NC(=O)c2nn(C)c(C(=O)Nc3ccc(OCC)cc3)c2[N+](=O)[O-])cc1,0,34.3,0,0,0,0
Cc1ccc(S(=O)(=O)N[C@H]2CC[C@H](CC(=O)NCc3ccc(Cl)c(Cl)c3)O[C@H]2CO)cc1,0,0,-,0,0,0
COc1ccc2c3c([nH]c2c1)[C@@H](CO)N(S(C)(=O)=O)CC31CN(C(=O)c2ccccc2)C1,-,23.1,-,0,0,-
CCCNC(=O)N1[C@H](CO)[C@@H]2c3ccccc3N(C(=O)NC(C)C)C[C@@H]21,0,0,-,0,0,0
N/C(=N\OC(=O)Cc1ccccc1)c1cccnc1,-,-,0,-,-,-
CCOc1ccc(N(CC(=O)NC2CCCC2)S(=O)(=O)c2c(C)[nH]c(=O)[nH]c2=O)cc1,0,54,0,0,0,0
CN1C[C@H]2[C@@H](c3ccccc31)[C@H](CO)N2Cc1ccccc1Cl,0,0,-,0,0,0
CCOc1ccc(-n2c(=S)sc3c(=O)[nH]c(SCC(=O)C(C)(C)C)nc32)cc1,0,0,0,-29,0,0
CCS(=O)(=O)N1CC(=O)N2[C@H](CO)[C@@H](c3ccc(C#CCC(C)C)cc3)[C@@H]2C1,-,48,-,0,0,0
CCCCCCCCN1C(=O)[C@H](CC(=O)NCc2cccs2)C[C@@]2(C(=O)OCC)CCCC=C12,-,0,-,0,0,0
COc1ccc2c(c1)c(C(=O)O)c(C)n2CCc1ccc(OC)c(OC)c1,0,0,0,0,0,0
SMILES,Cneo AK release,DENV2 CPE rescue,PfHsp90 yeast 2,Ecoli rRNA inh,MLL AF4-AF9 inh,S100A4 inh HTS
C[C@H](CO)N1C[C@H](C)[C@@H](CN(C)C(=O)Nc2cccc3ccccc23)OCCCC[C@H](C)Oc2ccc(NC(=O)c3ccncc3)cc2C1=O,0,0,-,0,0,0
O=C(NCC[C@@H]1CC[C@H](NC(=O)C2CCCC2)[C@H](CO)O1)Nc1ccc(Cl)cc1,0,0,-,0,0,0
FC(F)(F)c1cccc(NC(=S)NC(c2ccccc2)c2ccccc2)c1,0,0,0,0,0,0
CCCCCCCCCCCCCCCC[N+](C)(C)CCl,-,0,105,0,0,0
COc1ccc(S(=O)(=O)N[C@H]2CC[C@H](CC(=O)NCCc3ccncc3)O[C@H]2CO)cc1,0,23,-,0,0,0
CCCC#Cc1cnc2c(c1)C(=O)N([C@@H](C)CO)C[C@H](C)[C@H](CN(C)C(=O)NCCC)O2,0,0,-,0,0,0
C=CCn1cnnc1SCC(=O)N(C1CCCCC1)C1CCS(=O)(=O)C1 (stereo not drawn),-,0,-,0,0,0
CCC(=O)N1CC(=O)N2[C@H](C1)[C@H](c1ccc(C#CC(C)C)cc1)[C@@H]2CO,-,-,-,0,-,-
CC1=C(C(=O)OCc2ccccc2)C(c2ccccc2Br)NC(=O)N1 (stereo not drawn),0,0,0,-34.4,0,0
CC(=O)n1cc([C@H]2C=C(C(=O)N3CCN(Cc4ccc5c(c4)OCO5)CC3)O[C@@H](OCc3ccc(CO)cc3)C2)c2ccccc21,0,24,0,0,0,0
CC(=O)Nc1c(-c2ccccc2)nc2ncccn12,0,0,0,0,48,0
CCCC(=O)Nc1ccc2c(c1)C(=O)N(C)C[C@@H](OC)[C@H](C)CN(Cc1ccccc1F)[C@@H](C)CO2,0,0,-,0,0,0
CCCNC(=O)C[C@H]1CC[C@@H]2[C@H](COC[C@@H](O)CN2C(=O)c2cc(Cl)cc(Cl)c2)O1,0,0,-,0,0,0
Cc1ccc(-c2nc3cnccn3c2Nc2ccc3c(c2)OCO3)o1,0,0,0,-17,0,0
CC(C)(C)C(=O)C(Cc1ccccc1Cl)n1cncn1 (stereo not drawn),0,-,?,-,-,-
COCCCNC(=O)c1cc2c(-c3ccc(Cl)cc3)nn(C)c2s1,0,0,0,0,0,0
O=C(NCc1ccccn1)[C@H]1[C@H](CO)[C@H]2Cn3c(cccc3=O)[C@@H]1N2CC1CCCC1,-,0,-,0,0,0
C[C@H]1CN([C@@H](C)CO)C(=O)CCCn2nncc2CO[C@@H]1CN(C)C(=O)C1CC1,0,0,-,0,0,0
COc1ccc(C(=O)c2cc3ccc(O)cc3oc2=O)cc1,0,-,0,-18,0,0

# Screens: PubChem BioAssay, Broad Institute
